ATG4B inh = ATG4B protease inhibitors, primary screen, biochemical, fluorescence, uHTS; Cysteine protease ATG4B (Homo sapiens), Q9Y4P1; ATG4B cleavage of LC3-PLA2, NBD-HPC fluorescence, 1 h; inhibition, % at 8.33 µM; 340,000 compounds, 0.51% hits; in the data active = inhibition above about 40%
SENP1 FRET inh = human SENP1 catalytic domain inhibitors, primary screen, biochemical, FRET, uHTS | recombinant SENP1 catalytic domain, CyPet-SUMO1-YPet FRET cleavage | AID 624204, 2012 | inhibition, % at 10 µM | 360,000 compounds, 0.21% hits;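 active = inhibition at least 30% at 10 µM, raw YFP signal under a set limit, fluorescence ratio 0.5 to 1.5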
Target sequence (Q9P0U3 419-644 limits assumed): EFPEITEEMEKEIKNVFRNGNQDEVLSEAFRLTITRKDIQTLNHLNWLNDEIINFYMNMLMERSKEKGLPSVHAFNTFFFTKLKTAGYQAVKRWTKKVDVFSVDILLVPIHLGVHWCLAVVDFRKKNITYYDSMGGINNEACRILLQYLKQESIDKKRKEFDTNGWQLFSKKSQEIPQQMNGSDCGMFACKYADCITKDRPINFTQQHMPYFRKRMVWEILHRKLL
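System: Recombinant human SENP1 catalytic domain, His6-tagged | Incubation: Enzyme reaction for 50 min at room temperature, dark | Medium: Tris pH 8 with BME, BSA, NP40 and catalase | Also added: 25 nM SUMO1 FRET substrate | Compound: 10 µM single point, 0.5% DMSO | Measured by: FRET fluorescence in CFP and YFP emission channels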
NR3A LBD binder = binders of NR3A ligand-binding domain, primary screen, biophysical, differential scanning fluorimetry, uHTS | Glutamate receptor ionotropic, NMDA 3A (GRIN3A) ligand-binding domain | NR3A LBD differential scanning fluorimetry, Tm shift; 0% = protein alone, 100% = glycine-bound protein | Tm shift relative to glycine control, % at 25 µM | 340,000 compounds, 2.5% hits | AID 1259313, 2017;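 active = melting temperature shift of at least 10% of the positive control shift, at one fixed dose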
NadD inh = inhibitors of S. aureus NadD, primary screen, biochemical, colorimetric, uHTS | Nicotinate-nucleotide adenylyltransferase NadD (Staphylococcus aureus N315) | purified NadD enzyme, colorimetric absorbance read-out | inhibition, % at 20 µM | 360,000 compounds, 0.78% hits | AID 602399, 2012; in the data active = inhibition above about 26%
UCH37 DUB inh = inhibitors of human UCH37 deubiquitinase, primary screen, biochemical, Ub-AMC cleavage, fluorescence. Ubiquitin carboxyl-terminal hydrolase isozyme L5 (Homo sapiens), Q9Y5K5. purified proteasome/UCH37. inhibition, % (no concentration beside the values). 330,000 compounds, 0.33% hits;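 active = mean inhibition over replicate wells above about 20%, limit read from the data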
Target sequence (Q9Y5K5 whole entry, looked up): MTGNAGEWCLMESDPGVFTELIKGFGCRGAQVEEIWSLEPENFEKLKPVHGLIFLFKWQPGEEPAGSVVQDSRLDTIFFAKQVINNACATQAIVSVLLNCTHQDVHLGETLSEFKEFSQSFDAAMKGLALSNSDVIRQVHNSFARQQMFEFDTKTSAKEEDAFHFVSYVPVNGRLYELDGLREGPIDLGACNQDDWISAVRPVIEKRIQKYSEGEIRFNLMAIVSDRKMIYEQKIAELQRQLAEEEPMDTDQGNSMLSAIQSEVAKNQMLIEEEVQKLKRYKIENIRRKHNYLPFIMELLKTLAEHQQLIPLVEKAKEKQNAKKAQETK
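System: Proteasome-associated human UCH37 deubiquitinase; Input: 0.15 nM proteasome in added enzyme buffer; Also added: Ub-AMC substrate from 1 µM stock; Incubation: 30 min compound-proteasome preincubation then 25 min substrate reaction, room temperature; Detection: fluorescence, ex 355 nm, em 460 nm; Read-out: % inhibition of Ub-AMC cleavage fluorescence; Benchmarks: no-proteasome and no-compound wells.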
Hits are given with their value; - = inactive; . = not tested or not shown. Compounds with a hit are over-represented: about 3.6% of the library has one in this group of screens.

SMILES	ATG4B inh	SENP1 FRET inh	NR3A LBD binder	NadD inh	UCH37 DUB inh
COc1ccc(CNC(=O)Cc2nn(C)c(=O)c3ccccc23)cc1	-	-	11.0	-	-
Cc1ccc(-n2cc(CN3CCNC(=O)CC3)c(-c3ccc(F)cc3)n2)cc1	-	-	-	-	-
CC(=NNC(=O)CCc1c[nH]c2ccccc12)c1ccc([N+](=O)[O-])cc1	.	.	.	.	-
Cc1cc(N)c2cc(NC(=O)/C=C/c3ccccc3Cl)ccc2n1	-	-	18.0	-	-
O=[N+]([O-])c1ccc(CN2CCN(c3nc4ccccc4s3)CC2)cc1	-	-	-	-	-
N#CCc1ccc(NC(=O)Nc2cccc(Cl)c2)cc1	-	-	26	-	.
Cc1cc(C)cc(NC(=S)NCc2ccc3[nH]c4c(c3c2)CCCC4)c1	-	-	17.1	-	-
NS(=O)(=O)c1ccc(NN=C2CCCCC2)c([N+](=O)[O-])c1	-	-	11	-	-
O=C(CSc1nc(-c2cccs2)cc(C(F)(F)F)n1)Nc1cc(OCC(F)(F)F)cc([N+](=O)[O-])c1	-	-	15	-	-
C#CCOCCOCCOCCNc1nc(N2CCN(C(=O)[C@H](Cc3cc4ccccc4[nH]3)n3cc([C@@H](N)CC(C)C)nn3)CC2)nc(N2CCN(C(=O)[C@H](Cc3cc4ccccc4[nH]3)n3cc([C@@H](N)CC(C)C)nn3)CC2)n1	-	-	-	69.6	-
O=C(Nc1c(C(=O)O)[nH]c2ccccc12)c1cccc(C(F)(F)F)c1	-	-	-	-	-
Cc1cc(N)n2nc(-c3ccccc3)cc2n1	-	-	-	-	-
Cc1cc(C(=O)N/N=C/c2cc([N+](=O)[O-])ccc2O)c2ccccc2n1	-	-	-	-	.
CON=Cc1ccc(Sc2ccccc2N)c([N+](=O)[O-])c1	.	.	.	.	-
O=C(N/N=C/c1cc([N+](=O)[O-])ccc1O)c1cc(-c2ccccc2)nc2ccccc12	-	-	21.2	31.1	.
COc1ccc(C(=O)Nc2ccc(S(=O)(=O)N3CCOCC3)cc2)cc1[N+](=O)[O-]	-	-	35	-	-
Cc1ccc(NC(=O)Nc2ccc3c(c2)nnn3C)cc1C	-	-	-	-	-
O=C(CNC(=O)Cc1ccccc1)NCC(=O)OCC(=O)c1cccc2ccccc12	-	-	12	-	-
O=CN(/C=C1\Sc2ccccc2C1=O)Cc1ccccc1	-	-	22.2	-	-
N#C/C(=C\c1ccncc1)c1nc2ccccc2[nH]1	-	-	-	-	-
O=C(NN=C(CC(=O)c1cccs1)C(F)(F)F)c1ccncc1	.	.	.	.	-
CCOc1ccc2nc(NC(=O)Nc3ccccc3)sc2c1	-	-	35	-	-
COc1ccc(C)cc1NCc1cc(=O)oc2cc(-c3ccccc3)c(O)cc12	-	-	20.0	-	-
COCCOc1ccc(C(F)(F)F)cc1NC(=O)CN1C(=O)NC2(CCCc3ccccc32)C1=O (stereo not given)	-	-	-	-	-
O=C(Oc1cccc(C=NNc2nc(Nc3ccccc3)nc(N3CCOCC3)n2)c1)c1ccco1	.	.	.	.	-
SMILES	ATG4B inh	SENP1 FRET inh	NR3A LBD binder	NadD inh	UCH37 DUB inh
O=C(Nc1ccc(-c2nc3ccccc3s2)cc1)C1=COCCO1	-	-	30	-	-
O=C(OCCN1C(=O)c2cccc3c(N4CCOCC4)ccc(c23)C1=O)c1ccc(Cl)cc1Cl	-	-	11.2	-	-
O=c1oc2ccc3ccccc3c2cc1-c1nnc(-c2ccccc2)o1	-	-	-	-	-
Cc1ccc(C(=O)NN=Cc2ccc(-c3cccc(Cl)c3)o2)cn1	.	.	.	.	-
O=C(Nc1cccc(F)c1)C1CCN(C(=O)c2ccc(Cl)cc2)CC1	-	-	12	-	-
Cc1c2cc(O)c(=O)cc-2oc2cc(O)c(O)cc12	-	-	-	52	-
O=C(N/N=C/c1ccc(-c2cccc(C(F)(F)F)c2)o1)c1ccccc1Br	-	-	15	-	.
COC(=O)/C=C1/S/C(=N/N=Cc2ccc(N(C)C)cc2)NC1=O	.	.	.	.	-
COc1ccc(C(=O)NCC(=O)NN=C(C)Cc2ccccc2)cc1	.	.	.	.	-
O=C(NCc1ccc(Cl)s1)c1cc(COc2c(F)cccc2F)on1	-	-	-	-	-
Cc1nnc(C)n1N=Cc1ccccn1	.	.	.	.	-
Cc1c(C=NNC(=O)c2cc(=O)[nH]c(=O)[nH]2)c2ccccn2c1C(=O)c1ccccc1	.	.	.	.	-
N#CCC(CNc1ncc(C(F)(F)F)cc1Cl)OC(=O)c1ccc(Cl)cc1Cl (stereo not given)	-	-	14	-	-
O=C(N/N=C/c1ccc(-c2cccc([N+](=O)[O-])c2)o1)c1ccc([N+](=O)[O-])cc1	-	-	-	-	.
CC(C)C(NC(=O)c1ccc2c(c1)OCO2)C(=O)NN=Cc1cccs1 (stereo not given)	.	.	.	.	-
Cc1cc2oc(=O)cc(CN3CCN(c4ccccc4)CC3)c2cc1Cl	.	-	.	-	.
COCC(=O)Nc1sc2c(c1C(=O)OC)CCCC2	-	-	-	-	-
COc1ccc(N2CCN(C(=O)CSc3nnc4n3C(C)(C)Cc3ccccc3-4)CC2)cc1	-	-	-	-	-
CC(C)(C)OC(=O)NCCC(=O)NN=Cc1ccc2ncccc2c1	.	.	.	.	-
O=C(N/N=C/c1cccc(O)c1)c1csc2ccccc12	-	-	22.3	-	.
NS(=O)(=O)c1ccc(CNC(=S)Nc2ccc(Cl)c(Cl)c2)cc1	-	-	11.6	-	-
N#CC1(NC(=O)COC(=O)c2ccccc2SCC(=O)N2CCCC2)CCCCC1	-	-	12.6	-	-
Cc1ccc(-n2c(C)cc(C=c3sc4nc5ccccc5n4c3=O)c2C)cc1	.	.	.	.	-
COc1ccc(OCc2nnc(SCC(=O)NC3CCCCC3)o2)cc1	-	-	-	-	-
O=C1C=C(c2ccccc2)C[C@@H](c2ccc(Cl)cc2)C1	-	-	-	-	-
SMILES	ATG4B inh	SENP1 FRET inh	NR3A LBD binder	NadD inh	UCH37 DUB inh
O=S(=O)(NCC(Nc1ccc(Cl)cc1)c1ccccc1)c1ccccc1 (stereo not given)	-	-	23	-	-
N/C(=N\OC(=O)Nc1ccccc1)c1ncc([N+](=O)[O-])s1	-	-	36	-	.
CC1=C(C)C(=NOS(=O)(=O)c2ccc(C)cc2)C=CC1=O	.	.	.	.	-
COc1ccc(NC(=O)COc2ccc(-n3cnnn3)cc2)cc1OC	-	-	11.5	-	-
CC(=N/N=C1/NC(=O)C(CC(=O)Nc2ccc(C)c(Cl)c2)S1)C(C)C (stereo not given)	.	.	.	.	-
Cc1cccc(NC(=O)CN2C(=O)N/C(=C/c3cc(C)n(C)c3C)C2=O)c1	-	-	-	30.3	-
COc1ccc(C(=O)OCC(=O)Nc2nc3c(F)c(F)c(F)cc3s2)cc1OC	-	-	-	-	-
Cc1ccc(C(=O)NC2CCCCCCC2)cc1S(=O)(=O)N1CCOCC1	-	-	33.7	-	-
Cc1cc(F)ccc1S(=O)(=O)Nc1ncnc2sc3c(c12)CCC3	-	-	-	-	-
COc1ccc(Nc2cc(Nc3cc(OC)c(OC)c(OC)c3)ncn2)cc1	-	-	14	-	-
COc1cc(/C=C2\SC(=O)N(c3ccc(Cl)cc3)C2=O)cc([N+](=O)[O-])c1O	-	-	14	60	-
CCOC(=O)C(=NNc1cc(Cl)ccc1Cl)N1CCN(CC)CC1	.	.	.	.	-
Cc1cc(-c2csc(NC(=O)c3cccc(S(=O)(=O)N(C)C)c3)n2)c(C)n1-c1ccccc1	-	-	-	49	-

Assay outcomes: PubChem, several laboratories
